{
  "source": "paper PMC9365243",
  "about": "(Chemical Science, 2022)",
  "system": "human monocyte-derived macrophages",
  "experiment": "Fluorophore uptake, fluorescence microscopy of macrophages",
  "assay_type": "cell-based",
  "details": "30 μM, 3 h, 37 °C, fluorescence microscopy (λex 492 nm, λem 518 nm)",
  "method_in_brief": "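Human monocyte-derived macrophages were incubated for 3 h with 30 μM free fluorophore or fluorophore-labelled oligopeptide, with DMSO alone as negative control. Cells were then imaged by fluorescence microscopy in the green channel (λex = 492 nm, λem = 518 nm) and in light field to find where the fluorophore sat.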",
  "data": [
    {"compound": "O=C(O)c1ccc2c(c1)C(=O)OC21c2ccc(O)cc2Oc2cc(O)ccc21", "note": "[5-FAM, 5-carboxy-fluorescein]", "values": [
      {"measurement": "uptake into cells (fluorophore localization)", "value": "not able to penetrate the cell membrane"}
    ]}
  ]
}
